Legend:
[1] = test system: HFF; experiment: Tested for cytotoxicity in human foreskin fibroblasts at time of HCMV plaque enumeration; format: functional, cell-based
Method in brief: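 HFF cells (MEM/Earle's, 10% fetal bovine serum), uninfected cells within HCMV plaque-reduction wells. Drug cytopathology scored visually at 30-fold magnification on a 0-4+ scale on the day of staining for plaque enumeration. IC50 from regression against log concentration.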

[2] = species on record: Homo sapiens; experiment: Tested for in vitro cell growth inhibition of H. Ep. 2 cells; No significant effect; format: functional, cell-based
Method in brief: (§1)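 H.Ep.2 cells grown in MEM/Earle's with 15% heat-inactivated calf serum, 5% CO2. 2000 cells/well plated in 5% calf serum; compound added 1 day later. […] Top concentration 100 μM.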

[3] = test system: L1210; experiment: Tested for in vitro cell growth inhibition of L1210 cells; No significant effect; format: functional, cell-based, Mus musculus
Method in brief: (§2)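 L1210 cell number counted at 0, 48 and 96 h across a range of concentrations. Growth rate is the slope of semilog cell number vs time as percent of control (ratio of control to treated doubling time); the 48-96 h rate is used if growth slowed. IC50 halves growth rate. Top concentration 100 μM.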

[4] = test system: Human betaherpesvirus 5; experiment: Tested for antiviral activity against human cytomegalovirus by plaque assay; format: functional, organism-based
Method in brief: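 Towne strain HCMV (plaque-purified P0) on HFF monolayers. Inoculum about 50 PFU in 0.2 mL; compounds dissolved in the overlay medium. IC50 from linear regression of percent inhibition vs log concentration. Ganciclovir positive control; assay sets rejected if it deviated >1.5 SD from its mean response.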

[5] = test system: Human alphaherpesvirus 1; experiment: Tested for antiviral activity against Herpes simplex virus type-1 using enzyme immunoassay
[6] = Tested for the inhibition of KB cell growth; format: functional, cell-based; details: Homo sapiens
Method in brief: (§3)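 KB cells (MEM/Hank's, 5% fetal bovine serum). Growth measured spectrophotometrically after crystal violet staining 2 days after drug treatment. IC50 from linear regression of percent inhibition vs log concentration.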

[7] = test system: Human betaherpesvirus 5; experiment: Tested for antiviral activity against human cytomegalovirus by yield reduction assay; format: functional
[8] = test system: Calu-1; experiment: Tested for in vitro cell growth inhibition of CALU-1 cells; format: functional, cell-based; details: Homo sapiens
Method in brief: (§4)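 Adherent tumor lines in RPMI 1640 + 5% fetal bovine serum (UMSCC-10A: MEM-5). Cells/well: UMSCC-10A, CALU-1, NCI-H1437 and HT-29 2000; NCI-H460 1000; DLD-1 1000; SW-620 7500. Compound added 1 day after plating. Sulforhodamine B readout on day 5 (NCI-H460 and SW-620: day 4). IC50 halves growth rate vs control. Top concentration 100 μM.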

[9] = test system: NCI-H460; experiment: Tested for in vitro cell growth inhibition of NCI-H460 cells; format: functional, cell-based; details: Homo sapiens; method in brief: as §4
[10] = Tested for in vitro cell growth inhibition of NCI-H1437; format: functional; details: Homo sapiens; method in brief: as §4
[11] = Tested for in vitro cell growth inhibition of […] cells; format: functional, cell-based; details: Homo sapiens; method in brief: as §4
[12] = test system: L1210; experiment: Tested for in vitro cell growth inhibition of L1210 cells; format: functional, cell-based; details: Mus musculus; method in brief: as §2
[13] = test system: NCI-H460; experiment: Tested for in vitro cell growth inhibition of NCI-H460; format: functional, cell-based; details: Homo sapiens; method in brief: as §4
[14] = species on record: Homo sapiens; experiment: Tested for in vitro cell growth inhibition of H.Ep. 2 cells; format: functional, cell-based; details: HEp-2; method in brief: as §1
[15] = test system: HT-29; experiment: Tested for in vitro cell growth inhibition of HT-29 cells; format: functional, cell-based; details: Homo sapiens; method in brief: as §4
[16] = Tested for in vitro cell growth inhibition of UMSCC-10A cells; format: functional, cell-based; details: Homo sapiens; method in brief: as §4
[17] = test system: SW-620; experiment: Tested for in vitro cell growth inhibition of SW-620 cells; format: functional, cell-based; details: Homo sapiens; method in brief: as §4
[18] = test system: DLD-1; experiment: Tested for in vitro cell growth inhibition of DLD-1 cells; format: functional, cell-based; details: Homo sapiens; method in brief: as §4
[19] = Tested for in vitro cell growth inhibition of NCI-H146 cells; format: functional, cell-based; details: Homo sapiens
[20] = Tested for in vitro cell growth inhibition of NCI-H1437 cells; format: functional, cell-based; details: Homo sapiens; method in brief: as §4
[21] = test system: NCI-H417; experiment: Tested for in vitro cell growth inhibition of NCI-N417 cells; format: functional, cell-based; details: Homo sapiens
[22] = Tested for the inhibition against KB cell growth; format: functional, cell-based; details: Homo sapiens; method in brief: as §3
[23] = test system: NCI-H417; experiment: Tested for in vitro cell growth inhibition of NCI-N417 cells; No significant effect; format: functional, cell-based, Homo sapiens
[24] = Tested for in vitro cell growth inhibition of NCI-H146 cells; No significant effect; format: functional, cell-based, Homo sapiens
[25] = species on record: Homo sapiens; experiment: Tested for in vitro cell growth inhibition of H.Ep. 2 cells; No significant effect; format: functional, cell-based; method in brief: as §1
[26] = test system: Calu-1; experiment: Tested for in vitro cell growth inhibition of CALU-1 cells; No significant effect; format: functional, cell-based, Homo sapiens; method in brief: as §4

Compound | IC50 [1] | IC50 [4] | IC50 [5] | IC50 [6] | IC90 [7] | IC50 [8] | IC50 [12] | other results
Nc1nncc2c1ccn2C1O[C@H](CO)[C@@H](O)[C@H]1O (stereo partly specified) | > 100 µM | > 100 µM | > 100 µM | – | – | – | – | IC50 [2]: Not Active; IC50 [3]: Not Active
Nc1nc2c(ncn2COC(CO)CO)c(=O)[nH]1 [GANCICLOVIR] | > 100 µM | 7.7 µM | 3.5 µM | > 100 µM | 1.8 µM | – | – | –
Nc1nncc2c1c(Br)cn2C1O[C@H](CO)[C@@H](O)[C@H]1O (stereo partly specified) | 100 µM | 121 µM | – | 12 µM | 1.4 µM | 11 µM | – | IC50 [9]: 11 µM
Nc1n[nH]c(=O)c2c1c(Br)cn2[C@@H]1O[C@H](CO)[C@@H](O)[C@H]1O | 2.5 µM | 0.1 µM | 2 µM | < 1.2 µM | 0.04 µM | 0.23 µM | 0.1 µM | IC50 [10]: 0.5 µM; IC50 [11]: 1.3 µM; IC50 [13]: 0.5 µM; IC50 [14]: 0.2 µM
Nc1nnc(O)c2c1c(Cl)cn2C1O[C@H](CO)[C@@H](O)[C@H]1O (stereo partly specified) | 2.1 µM | 0.2 µM | 6.8 µM | 6.1 µM | 0.7 µM | – | 0.23 µM | –
Nc1ncnc2c1c(Br)cn2[C@@H]1O[C@H](CO)[C@@H](O)[C@H]1O | 1.2 µM | – | – | 3 µM | 3.5 µM | – | – | –
Nc1nnc(O)c2c1c(I)cn2C1O[C@H](CO)[C@@H](O)[C@H]1O (stereo partly specified) | 1 µM | 0.4 µM | 4.5 µM | 1.2 µM | 0.02 µM | 0.07 µM | 0.08 µM | IC50 [15]: 0.5 µM; IC50 [16]: 2.5 µM; IC50 [17]: 0.23 µM; IC50 [18]: 0.07 µM; IC50 [19]: 0.42 µM; IC50 [20]: 0.13 µM; IC50 [21]: 0.28 µM; IC50 [14]: 0.076 µM; IC50 [9]: 0.2 µM
Nc1ncnc2c1ccn2[C@@H]1O[C@H](CO)[C@@H](O)[C@H]1O [TUBERCIDIN] | – | – | – | – | – | – | 0.043 µM | IC50 [22]: 1 µM
Nc1nnc(O)c2c1ccn2[C@@H]1O[C@H](CO)[C@@H](O)[C@H]1O | > 100 µM | > 100 µM | 90 µM | – | – | – | 74 µM | IC50 [23]: Not Active; IC50 [24]: Not Active; IC50 [25]: Not Active; IC50 [26]: Not Active
O=c1[nH][nH]c(=O)c2c1ccn2[C@@H]1O[C@H](CO)[C@@H](O)[C@H]1O | > 100 µM | > 100 µM | > 100 µM | – | – | – | – | IC50 [3]: Not Active

Source: ChEMBL document CHEMBL1127034, “Synthesis, antiproliferative, and antiviral activity of 4-amino-1-(beta-D-ribofuranosyl)pyrrolo[2,3-d]pyridazin-7(6H)-one and related derivatives” (J Med Chem, 1993)
